Measurements from ChEMBL document CHEMBL1926564, “Design, synthesis and biological activity of original pyrazolo-pyrido-diazepine, -pyrazine and -oxazine dione derivatives as novel dual Nox4/Nox1 inhibitors” (Bioorg Med Chem, 2011).

Experiments:
[1] = AUC (infinity) in Sprague-Dawley rat at 5 mg/kg, iv; format: ADME, organism-based; parameters: time infinity, dose 5 mg/kg, route intravenous; conditions: plasma
Summary of the method: (§1)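 Rats in two groups of three: 5 mg/kg iv in EDPW (10% EtOH, 10% DMA, 30% PG, 50% water) or 10 mg/kg oral in aqueous 0.5% CMC/0.25% Tween 20. Carotid arterial cannula blood sampled up to 24 h. Plasma levels by LC/MS/MS (LLOQ 1.00 ng/mL); noncompartmental analysis.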

[2] = Clearance in Sprague-Dawley rat at 10 mg/kg, po; format: ADME, organism-based; parameters: dose 10 mg/kg, route oral; conditions: in vivo; summary of the method: as §1
NADPH oxidase 4 = biological target: T1, NADPH oxidase 4 (Homo sapiens, UniProt Q9NPH5); assay: Antagonist activity at human NOX4 expressed in CHO cell membrane coexpressing tetracylin repressor assessed as inhibition of ROS production after 20 mins by cell-free amplex red assay; format: functional; conditions: in the assay text read “HEK293 cell membrane” for “CHO cell membrane”
T1 sequence (Q9NPH5 whole entry): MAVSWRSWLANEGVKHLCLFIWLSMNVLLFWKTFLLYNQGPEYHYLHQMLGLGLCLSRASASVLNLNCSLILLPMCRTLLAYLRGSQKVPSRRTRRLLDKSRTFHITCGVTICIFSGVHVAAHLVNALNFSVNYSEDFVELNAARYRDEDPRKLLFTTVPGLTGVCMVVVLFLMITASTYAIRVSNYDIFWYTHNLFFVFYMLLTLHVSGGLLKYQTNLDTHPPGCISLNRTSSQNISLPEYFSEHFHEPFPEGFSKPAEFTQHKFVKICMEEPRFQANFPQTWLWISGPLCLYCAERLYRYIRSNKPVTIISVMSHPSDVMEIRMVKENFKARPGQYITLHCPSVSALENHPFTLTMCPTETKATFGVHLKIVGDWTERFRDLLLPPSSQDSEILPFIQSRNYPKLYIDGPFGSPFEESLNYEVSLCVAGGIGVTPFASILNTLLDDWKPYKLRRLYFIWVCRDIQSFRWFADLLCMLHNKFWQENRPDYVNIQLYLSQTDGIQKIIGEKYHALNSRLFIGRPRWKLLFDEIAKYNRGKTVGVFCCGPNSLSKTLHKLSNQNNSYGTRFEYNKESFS
Summary of the method: (§2)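 Membranes from tetracycline-induced (24 h) Nox-expressing cells or human PMN (Nox2), sucrose-gradient purified; or xanthine oxidase. Incubated in PBS with Amplex Red, HRP and cofactors; NADPH (Nox) or xanthine starts ROS. Compound 1 nM–100 µM, 20 min at 37 °C, plate-reader. Background without membranes or agonist. Ki by Cheng-Prusoff; mean of ≥3 experiments in triplicate.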

[3] = Clearance in Sprague-Dawley rat liver microsomes assessed per mg of protein at 0.5 uM; format: ADME, Microsome; conditions: read-out: CLH
Summary of the method: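 Pooled rat (male Sprague Dawley) or human (mixed-sex) liver microsomes at 0.5 mg/mL final, 0.1 M phosphate pH 7.4, compound 0.5 µM final, 0.25% DMSO, 37 °C; 1 mM NADPH starts reaction. Sampled 0–45 min, methanol quench with internal standard, LC/MS-MS; intrinsic clearance from compound loss.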

NADPH oxidase 2 = biological target: T2, NADPH oxidase 2 (Homo sapiens, UniProt P04839); assay: Antagonist activity at human NOX2 in human polymorphonuclear cell membrane assessed as inhibition of ROS production after 20 mins by cell-free amplex red assay; format: functional; summary of the method: as §2
T2 sequence (P04839 whole entry): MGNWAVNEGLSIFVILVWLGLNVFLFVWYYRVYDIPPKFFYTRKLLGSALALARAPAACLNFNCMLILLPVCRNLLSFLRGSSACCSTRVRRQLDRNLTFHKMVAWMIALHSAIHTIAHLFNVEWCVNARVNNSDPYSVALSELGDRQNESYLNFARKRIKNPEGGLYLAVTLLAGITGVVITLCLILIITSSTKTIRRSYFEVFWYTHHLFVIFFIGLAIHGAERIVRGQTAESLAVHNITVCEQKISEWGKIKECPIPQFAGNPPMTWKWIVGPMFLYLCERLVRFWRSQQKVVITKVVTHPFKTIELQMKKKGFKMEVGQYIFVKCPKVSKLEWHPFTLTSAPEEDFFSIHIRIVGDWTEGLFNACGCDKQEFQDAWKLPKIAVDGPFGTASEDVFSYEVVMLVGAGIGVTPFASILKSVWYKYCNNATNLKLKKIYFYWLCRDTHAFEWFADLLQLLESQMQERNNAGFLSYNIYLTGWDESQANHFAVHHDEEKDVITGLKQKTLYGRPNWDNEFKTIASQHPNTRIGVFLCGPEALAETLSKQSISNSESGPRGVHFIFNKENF

NADPH oxidase 1 = biological target: T3, NADPH oxidase 1 (Homo sapiens, UniProt Q9Y5S8); assay: Antagonist activity at human NOX1 expressed in CHO cell membrane coexpressing tetracylin repressor assessed as inhibition of ROS production after 20 mins by cell-free amplex red assay; format: functional; summary of the method: as §2
T3 sequence (Q9Y5S8 whole entry): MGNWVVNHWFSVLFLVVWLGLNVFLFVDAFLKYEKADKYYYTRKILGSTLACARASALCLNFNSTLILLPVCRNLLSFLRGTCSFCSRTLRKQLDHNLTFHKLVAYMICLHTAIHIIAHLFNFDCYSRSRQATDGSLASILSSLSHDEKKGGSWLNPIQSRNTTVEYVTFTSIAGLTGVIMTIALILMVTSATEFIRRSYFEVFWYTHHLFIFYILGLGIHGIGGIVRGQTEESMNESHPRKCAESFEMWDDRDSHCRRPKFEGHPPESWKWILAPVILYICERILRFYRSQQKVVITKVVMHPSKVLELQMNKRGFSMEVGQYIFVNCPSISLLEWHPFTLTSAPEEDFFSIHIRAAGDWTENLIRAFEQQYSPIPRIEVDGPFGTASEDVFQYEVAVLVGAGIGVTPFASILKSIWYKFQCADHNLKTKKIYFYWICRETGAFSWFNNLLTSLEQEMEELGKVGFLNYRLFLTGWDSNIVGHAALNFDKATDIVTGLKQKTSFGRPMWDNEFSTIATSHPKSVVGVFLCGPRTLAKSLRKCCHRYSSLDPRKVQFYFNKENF

[4] = Half life in Sprague-Dawley rat at 10 mg/kg, po; format: ADME, organism-based; parameters: dose 10 mg/kg, route oral; conditions: in vivo; summary of the method: as §1
[5] = AUC (infinity) in Sprague-Dawley rat at 10 mg/kg, po; format: ADME, organism-based; parameters: dose 10 mg/kg, route oral, time infinity; conditions: plasma; summary of the method: as §1
[6] = Cmax in Sprague-Dawley rat at 5 mg/kg, iv; format: ADME, organism-based; parameters: dose 5 mg/kg, route intravenous; conditions: in vivo; summary of the method: as §1
[7] = Tmax in Sprague-Dawley rat at 10 mg/kg, po; format: ADME, organism-based; parameters: dose 10 mg/kg, route oral; conditions: in vivo; summary of the method: as §1
[8] = Efflux ratio of apparent permeability across human Caco2 cells at 10 uM after 2 hrs; format: ADME, cell-based; conditions: Caco-2
Summary of the method: (§3)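 Caco-2 monolayers grown 20 days, TEER >800 ohm·cm². Compound 10 µM final in HBSS pH 6.5 (1% DMSO), dosed apical (A→B) or basolateral (B→A), 2 h at 37 °C; both compartments sampled, LC–MS/MS cassette analysis with 5-point calibration.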

[9] = Cmax in Sprague-Dawley rat at 10 mg/kg, po; format: ADME, organism-based; parameters: dose 10 mg/kg, route oral; conditions: in vivo; summary of the method: as §1
[10] = Lipophilicity, log D of the compound at pH 7.4; format: physicochemical; conditions: buffer
[11] = Fraction unbound in rat plasma containing 50% plasma protein; format: ADME, cell-free
Summary of the method: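 Rat plasma protein binding in 50% plasma; fraction unbound reported.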

[12] = Apparent permeability across human Caco2 cells at 10 uM after 2 hrs; format: ADME, cell-based; conditions: Caco-2; summary of the method: as §3

Row | AUC(0-inf) [1] [ng·h/mL] | CL/F [2] [mL/min/kg] | Ki (NADPH oxidase 4) [nM] | microsomal CLint at 0.5 µM [3] [µL/min/mg] | Ki (NADPH oxidase 2) [nM] | Ki (NADPH oxidase 1) [nM] | half-life [4] [h] | AUC(0-inf) [5] [ng·h/mL] | Cmax [6] [ng/mL] | Tmax [7] [h] | efflux ratio at 2 h, 10 µM [8] | Cmax [9] [ng/mL] | logD [10] | fraction unbound [11] | Papp at 2 h, 10 µM [12] [×10⁻⁶ cm/s] | Compound
1 | 39300 | 4.33 | 72 | 64 | 1340 | 101 | 2.37 | 41400 | 42300 | 0.33 | 0.48 | 14900 | 2.23 | 0.12 | 42.2 | Cl.O=c1c2c3n(c(=O)cc2[nH]n1-c1ccccc1Cl)CCCN(Cc1ccccc1)C3
2 | 11800 | 17 | 67 | 27.5 | 1140 | 113 | 3.63 | 9900 | 21800 | 0.25 | 10.1 | 11300 | 1.1 | 0.026 | 1.8 | Cl.O=c1c2c3n(c(=O)cc2[nH]n1-c1ccccc1Cl)CCCN(Cc1ccccn1)C3
